Series [1] has as its system Plasmodium falciparum. As to the kind of experiment: Antiplasmodial activity against asexual stage of chloroquine-sensitive Plasmodium falciparum D6 infected in human erythrocytes assessed as reduction in parasite growth incubated for 72 hrs by SYBR green 1 staining based assay. The series is classed as functional, organism-based. The conditions noted are these: D6, Erythrocyte. An outline of the steps:
(§1)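 P. falciparum grown in human erythrocytes at 2% hematocrit in RPMI 1640 with 0.5% Albumax II, hypoxanthine and gentamicin. Assay run at 0.2% parasitemia, 2% hematocrit, triplicate, 72 h at 37 °C under low oxygen. Starting range 2.5–2500 nM, adjusted as needed. SYBR Green I lysis buffer added for 1 h in the dark, fluorescence read at ex 497/em 520 nm. IC50 by nonlinear regression against drug-free controls.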

In series [2] the test system is Plasmodium falciparum. As to the kind of experiment: Antiplasmodial activity against asexual blood stage of multidrug-resistant Plasmodium falciparum Dd2 infected in human erythrocytes assessed as reduction in parasite growth incubated for 72 hrs by SYBR green 1 staining based assay. The series is classed as functional, organism-based. The conditions noted are these: Dd2, Erythrocyte. The essentials: as §1

Series [3] has as its system Plasmodium falciparum. As to the kind of experiment: Antiplasmodial activity against asexual blood stage of multidrug-resistant Plasmodium falciparum 7G8 infected in human erythrocytes assessed as reduction in parasite growth incubated for 72 hrs by SYBR green 1 staining based assay. Conditions: 7G8, Erythrocyte. The series is classed as functional, organism-based. The essentials: as §1

Series [4] deals with Plasmodium falciparum. As to the kind of experiment: Antiplasmodial activity against asexual blood stage of multidrug-resistant Plasmodium falciparum TM90C2B infected in human erythrocytes assessed as reduction in parasite growth incubated for 72 hrs by SYBR green 1 staining based assay. The conditions noted are these: Erythrocyte. The series is classed as functional, organism-based.

For another series, the system named is HepG2. As to the kind of experiment: Cytotoxicity against human HepG2 cells assessed as reduction in cell viability measured for 48 hrs by MTT assay. The series is classed as cell-based. The conditions noted are these: HepG2, 48 h.
Series [5] relates to Plasmodium yoelii. As to the kind of experiment: Antimalarial activity against blood stage Plasmodium yoelii infected in CF1 mouse assessed as reduction in parasitemia at 5 mg/kg, po administered once daily for 4 days and measured on day 5 by Giemsa staining based microscopic analysis relative to control. The series is classed as functional. More on the design: scale not given: the % may be the effect or the level left. Conditions: time 4 day. An outline of the steps: (§2)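 Female CF1 mice, 7–8 weeks old, about 30 g, n = 4 per group. Infected iv with 2.5 × 104 P. yoelii (Kenya strain) parasitized erythrocytes from a donor mouse. Dosed orally in PEG-400, 5 or 25 mg/kg once daily for 4 days, starting the day after inoculation. Giemsa-stained tail-vein blood films read the day after the last dose, then weekly to day 28. Parasitemia taken relative to vehicle controls.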

Series [6] concerns Plasmodium yoelii. As to the kind of experiment: Antimalarial activity against blood stage Plasmodium yoelii infected in CF1 mouse assessed as reduction in parasitemia at 25 mg/kg, po administered once daily for 4 days and measured on day 5 by Giemsa staining based microscopic analysis relative to control. In kind it is functional. More on the design: scale not given: the % may be the effect or the level left. Conditions: time 4 day. The essentials: as §2

The nature of series [7]: Toxicity in CF-1 mouse infected with blood stage Plasmodium yoelii assessed as reduction in body weight at 5 to 25 mg/kg, po administered once daily for 4 days and measured for 28 days. In kind it is organism-based. Conditions: in vivo, 96 h, dose 5-25 mg/kg, time 4 day. An outline of the steps:
(§3)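 CF1 mice infected with P. yoelii and given oral doses of 5 or 25 mg/kg in PEG-400 once daily for 4 days. Checked daily for mortality, morbidity and signs of toxicity. Body weight, grooming, posture and locomotion monitored over the study, to day 28. Compared with the vehicle control group.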

Series [8] in a line: Toxicity in CF-1 mouse infected with blood stage Plasmodium yoelii assessed as behavioral changes at 5 to 25 mg/kg, po administered once daily for 4 days and measured for 28 days. In kind it is organism-based. Conditions: in vivo, 96 h, dose 5-25 mg/kg, time 4 day. The essentials:
as §3

Series [9] is described as follows: Therapeutic index, ratio of IC50 for cytotoxicity against human HepG2 cells to IC50 for antiplasmodial activity against asexual blood stage of chloroquine-sensitive Plasmodium falciparum D6 infected in human erythrocytes.
The subject of series [10] is Plasmodium yoelii. As to the kind of experiment: Antimalarial activity against blood stage Plasmodium yoelii infected in CF1 mouse assessed as reduction in parasitemia administered orally once daily for 4 days and measured for 28 days by Giemsa staining based microscopic analysis. In kind it is functional. The conditions noted are these: po, 96 h, time 4 day. The essentials:
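Female CF1 mice, 7–8 weeks old, about 30 g, n = 4 per group. Dosed orally in PEG-400, 5 or 25 mg/kg once daily for 4 days, starting the day after inoculation. Giemsa-stained tail-vein blood films read the day after the last dose, then weekly to day 28. Parasitemia taken relative to vehicle controls.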

What is called IC50 is the point on the concentration scale where inhibition reaches its midpoint. Consider `CCCCc1cc(/C=C2\N=C(c3ccc(Cc4ccc(O)cc4)[nH]3)C=C2OC)[nH]c1C.Cl`, for which the IC50 was found to be 0.012 µM with Plasmodium falciparum [1]; 0.012 µM with Plasmodium falciparum [2]; 0.016 µM in the series with Plasmodium falciparum [3]; 0.017 µM with Plasmodium falciparum [4]; 8.88 µM in the series with HepG2. Besides, the Activity in the series with Plasmodium yoelii [5] is 0%; in the series on Plasmodium yoelii [6], 6%; in series [7], “Non-Toxic”; in [8] it was “Non-Toxic”. The selectivity ratio in [9] was 740.
For the compound `CCCCCCc1cc(/C=C2\N=C(c3ccc(Cc4ccc(O)cc4)[nH]3)C=C2OC)[nH]c1C.Cl`, the IC50 came to 0.009 µM with Plasmodium falciparum [1]; 0.011 µM in the series on Plasmodium falciparum [2]; 0.013 µM in the series on Plasmodium falciparum [3]; 0.012 µM in the series with Plasmodium falciparum [4]; 9.93 µM with HepG2. Further, the Activity with Plasmodium yoelii [5] was 0%; in the series with Plasmodium yoelii [6], 9%; in series [7], “Non-Toxic”; in series [8] it was “Non-Toxic”. For the same compound, the selectivity ratio in series [9] amounted to 1100.
A word on the ED50: it is the dose at which the effect has come halfway, by size or by number of responders. Consider `COC1=CC2=N/C1=C\NCC/C=C/CCCCCCCCc1ccc2[nH]1.Cl`, for which the IC50 was 0.022 µM in the series on Plasmodium falciparum [1], 0.016 µM in the series on Plasmodium falciparum [2], 0.013 µM with Plasmodium falciparum [4] and 29.4 µM with HepG2. The Activity in the series on Plasmodium yoelii [5] is reported as 0%; in the series with Plasmodium yoelii [6], 100%; in series [7], “Non-Toxic”; in series [8], “Non-Toxic”. In the series with Plasmodium yoelii [10], the median effective dose (ED50) is 15 mg/kg/day. The ED90 in the series on Plasmodium yoelii [10] worked out at 16 mg/kg/day. The selectivity ratio in series [9] was 1340.
As for `COC1=CC(c2ccc[nH]2)=N/C1=C\c1cc(CCCCC(C)C)c(C)[nH]1.Cl`, the IC50 in the series with Plasmodium falciparum [1] worked out at 0.0041 µM; in the series with Plasmodium falciparum [2], 0.0021 µM; in the series on Plasmodium falciparum [3] it was 0.0021 µM; in the series with Plasmodium falciparum [4], 0.0026 µM; in the series with HepG2 it was 1.49 µM. In addition, the Activity in the series with Plasmodium yoelii [5] is listed as 65%; in the series with Plasmodium yoelii [6], 100%; in series [7], “Non-Toxic”; in [8] it was “Non-Toxic”. For the same compound, in the series with Plasmodium yoelii [10], the ED50 is 2.7 mg/kg/day. The ED90 in the series with Plasmodium yoelii [10] turned out to be 5.9 mg/kg/day. Besides, the selectivity ratio in series [9] came to 363.
As for `CCCCCCCc1cc(/C=C2\N=C(c3ccc(Cc4ccc(O)cc4)[nH]3)C=C2OC)[nH]c1C.Cl`, the IC50 in the series on Plasmodium falciparum [1] came to 0.048 µM; in the series on Plasmodium falciparum [2] it was 0.054 µM; in the series on Plasmodium falciparum [3], 0.044 µM; with Plasmodium falciparum [4] it was 0.04 µM; with HepG2 it was 9.23 µM. Also, the Activity in the series with Plasmodium yoelii [5] was 25%; in the series with Plasmodium yoelii [6], 37%; in series [7], “Non-Toxic”; in series [8], “Non-Toxic”. Further, the selectivity ratio in series [9] was found to be 192.
Consider `CCCCCc1cc(/C=C2\N=C(c3ccc(Cc4ccc(OC)cc4)[nH]3)C=C2OC)[nH]c1C.Cl`, for which the IC50 in the series with Plasmodium falciparum [1] is 0.0024 µM; with Plasmodium falciparum [2] it was 0.0032 µM; in the series with Plasmodium falciparum [3] it was 0.0056 µM; in the series with Plasmodium falciparum [4], 0.0023 µM; with HepG2, 2.64 µM. Moreover, the Activity with Plasmodium yoelii [5] is given as 60%; in the series on Plasmodium yoelii [6] it was 100%; in series [7], “Non-Toxic”; in series [8], “Non-Toxic”. Moreover, the ED50 in the series on Plasmodium yoelii [10] was 3.6 mg/kg/day. For the same compound, the ED90 in the series on Plasmodium yoelii [10] was 18 mg/kg/day. In addition, in series [9], the selectivity ratio is 1100.
For the compound `CCCCCc1cc(/C=C2\N=C(c3ccc[nH]3)C=C2OC)[nH]c1C.Cl`, the IC50 with Plasmodium falciparum [1] was determined as 0.008 µM; in the series on Plasmodium falciparum [2], 0.0073 µM; in the series with Plasmodium falciparum [3], 0.0092 µM; with Plasmodium falciparum [4], 0.0088 µM; with HepG2, 1.07 µM. Moreover, the Activity with Plasmodium yoelii [5] is 63%; with Plasmodium yoelii [6], 100%; in series [7] it was “Non-Toxic”; in [8], “Non-Toxic”. In addition, the 50% effective dose (ED50) with Plasmodium yoelii [10] worked out at 3.7 mg/kg/day. Further, the ED90 in the series with Plasmodium yoelii [10] was determined as 17 mg/kg/day. Further, the selectivity ratio in series [9] came to 134.
For `CCCCCCCc1cc(/C=C2\N=C(c3ccc[nH]3)C=C2OC)[nH]c1C.Cl`, the half-maximal inhibitory concentration (IC50) amounted to 0.0042 µM with Plasmodium falciparum [1]; 0.0045 µM in the series on Plasmodium falciparum [2]; 0.0041 µM in the series with Plasmodium falciparum [3]; 0.0025 µM in the series with Plasmodium falciparum [4]; 1.35 µM in the series on HepG2. The Activity is listed as 89% with Plasmodium yoelii [5], 100% in the series on Plasmodium yoelii [6], “Non-Toxic” in [7] and “Non-Toxic” in series [8]. Besides, the ED50 with Plasmodium yoelii [10] amounted to 2.6 mg/kg/day. Also, the ED90 in the series on Plasmodium yoelii [10] was 9.2 mg/kg/day. Also, the selectivity ratio in series [9] was 320.
Consider `CCCCc1cc(/C=C2\N=C(c3ccc[nH]3)C=C2OC)[nH]c1C.Cl`, for which the IC50 in the series with Plasmodium falciparum [1] worked out at 0.011 µM; in the series on Plasmodium falciparum [2], 0.0056 µM; in the series on Plasmodium falciparum [3], 0.0087 µM; in the series on Plasmodium falciparum [4] it was 0.0085 µM; with HepG2, 3.32 µM. Besides, the Activity in the series on Plasmodium yoelii [5] was 67%; in the series with Plasmodium yoelii [6], 100%; in series [7] it was “Non-Toxic”; in series [8], “Non-Toxic”. Moreover, the ED50 in the series with Plasmodium yoelii [10] came to 2.5 mg/kg/day. In addition, in the series with Plasmodium yoelii [10], the ED90 is 8.5 mg/kg/day. In addition, the selectivity ratio in [9] is 301.
Consider `C=CCCCCCCCCc1ccc(C2=N/C(=C\NCCC=C)C(OC)=C2)[nH]1.Cl`, for which the IC50 came to 0.0089 µM in the series on Plasmodium falciparum [1], 0.0065 µM in the series on Plasmodium falciparum [2], 0.0026 µM in the series with Plasmodium falciparum [4] and 1.6 µM in the series on HepG2. Besides, the Activity is reported as 0% in the series on Plasmodium yoelii [5], 42% in the series with Plasmodium yoelii [6], “Non-Toxic” in series [7] and “Non-Toxic” in series [8]. The selectivity ratio in series [9] was 180.
Take `O=C1C(O)=C([C@H]2CC[C@H](c3ccc(Cl)cc3)CC2)C(=O)c2ccccc21` [ATOVAQUONE]: the IC50 came to 0.0001 µM in the series on Plasmodium falciparum [1] and 0.0002 µM with Plasmodium falciparum [3].
As to `CCCCCc1cc(/C=C2\N=C(c3ccc(Cc4ccc(O)cc4)[nH]3)C=C2OC)[nH]c1C.Cl`, the IC50 stood at 0.016 µM with Plasmodium falciparum [1]; 0.028 µM in the series on Plasmodium falciparum [2]; 0.027 µM in the series with Plasmodium falciparum [3]; 0.029 µM in the series on Plasmodium falciparum [4]; 7.02 µM in the series with HepG2. The Activity in the series on Plasmodium yoelii [5] is reported as 0%; in the series on Plasmodium yoelii [6] it was 0%; in series [7], “Non-Toxic”; in series [8], “Non-Toxic”. Also, the selectivity ratio in series [9] amounted to 439.
With `CCN(CC)CCCC(C)Nc1ccnc2cc(Cl)ccc12` (stereo unspecified) [CHLOROQUINE], the Activity in the series on Plasmodium yoelii [5] and in the series on Plasmodium yoelii [6] was 100% in each case.
For `CCCCCCc1cc(/C=C2\N=C(c3ccc[nH]3)C=C2OC)[nH]c1C.Cl`, the IC50 in the series on Plasmodium falciparum [1] amounted to 0.0059 µM; in the series with Plasmodium falciparum [2], 0.0034 µM; in the series on Plasmodium falciparum [3], 0.0036 µM; in the series with Plasmodium falciparum [4], 0.0046 µM; in the series on HepG2 it was 2.42 µM. The Activity in the series with Plasmodium yoelii [5] is 70%; with Plasmodium yoelii [6] it was 100%; in series [7] it was “Non-Toxic”; in series [8], “Non-Toxic”. Besides, the ED50 in the series with Plasmodium yoelii [10] was determined as 1.5 mg/kg/day. Besides, the ED90 in the series with Plasmodium yoelii [10] is 4.8 mg/kg/day. In series [9], the selectivity ratio was determined as 410.
